ChEMBL document CHEMBL1148368, “Synthesis and antitumor activity of quinonoid derivatives of cannabinoids” (2004)

Experiments:
SNB-19 = experiment: Concentration of compound required to inhibit the growth of SNB-19 cells; assay type: functional, cell-based; settings: Homo sapiens
In short: (§1)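 Adherent/epithelial cancer cells were grown in RPMI 1640 with 10% heat-inactivated FCS, 2 mM L-glutamine, penicillin and streptomycin at 37 °C in 5% CO2. Cells were seeded at 0.02×10^6 per well with varied quinone concentrations. MTT readout was taken after 3 days. Five replicate wells were used per concentration, in 2–3 repeat experiments. Results are % inhibition versus untreated wells given 0.5% ethanol vehicle.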

Jurkat [1] = experiment: Inhibition of the growth of Jurkat lymphoma cells at 0.2 ug/ml concentration; assay type: functional; settings: Homo sapiens
In short: (§2)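 Lymphoma cells were suspended in RPMI 1640 with 20% heat-inactivated FCS, 2 mM L-glutamine, penicillin and streptomycin at 37 °C in 5% CO2. Cells were plated at 0.02×10^6 per well with varied quinone concentrations. MTT reduction was measured on day 3. Five replicate wells were used per concentration, in 2–3 repeat experiments. Inhibition is expressed as % versus 0.5% ethanol vehicle wells.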

Raji [2] = experiment: Inhibition of the growth of Raji lymphoma cells at 1.56 ug/ml concentration; assay type: functional; settings: Homo sapiens; in short: as §2
Raji [3] = experiment: Inhibition of the growth of Raji lymphoma cells at 0.2 ug/ml concentration; assay type: functional; settings: Homo sapiens; in short: as §2
HT-29 = experiment: Inhibition of the growth of HT-29 colon cancer cells at 3.125 ug/ml concentration; assay type: functional; settings: Homo sapiens; in short: as §1
Jurkat [4] = experiment: Inhibition of the growth of Jurkat lymphoma cells at 1.56 ug/ml concentration; assay type: functional; settings: Homo sapiens; in short: as §2
MCF7 = experiment: Inhibition of the growth of MCF-7 mammary cancer cells at 3.125 ug/ml concentration; assay type: functional; settings: Homo sapiens; in short: as §1
Jurkat [5] = experiment: Inhibition of the growth of Jurkat lymphoma cells at 12.5-25.0 ug/ml concentration; assay type: functional, Homo sapiens; in short: as §2
Raji [6] = experiment: Inhibition of the growth of Raji lymphoma cells at 6.25 ug/ml concentration; assay type: functional; settings: Homo sapiens; in short: as §2
Raji [7] = experiment: Inhibition of the growth of Raji lymphoma cells at 12.5-25.0 ug/ml concentration; assay type: functional, Homo sapiens; in short: as §2

In the case of `CCCCCC1=CC(=O)C2=C(OC(C)(C)[C@@H]3CC=C(C)C[C@@H]23)C1=O`, the Concentration (SNB-19) is reported as 100 µg/mL.

With `C=C(C)C1CCC(C)=C[C@H]1C1=C(O)C=C(CCCCC)C(=O)C1=O` (stereo not given in full) the inhibition at 0.2 µg/mL (Jurkat [1]) was 50%, the inhibition at 1.56 µg/mL (Raji [2]) was 80% and the inhibition at 0.2 µg/mL (Raji [3]) was 50%. For the same compound, the inhibition at 3.125 µg/mL (HT-29) was 50%, the inhibition at 1.56 µg/mL (Jurkat [4]) was 80% and the inhibition at 3.125 µg/mL (MCF7) was 50%.

`CCCCCC1=CC(=O)C2=C(OC(C)(C)c3ccc(C)cc32)C1=O` showed an Inhibition (Jurkat [5]) of 50%, an inhibition at 6.25 µg/mL (Raji [6]) of 50% and an Inhibition (Raji [7]) of 50%.
